# Reference: BindingDB's records for doi:10.1021/jm0010217 (Menarini Ricerche, 2000)
# Bridge positions count the residues as written; N and C are the ends. Square brackets hold non-standard residues; d marks the D form. Peptide text beside a SMILES is read from it. * marks the point of attachment. NH(β-GlcNAc) = CC(=O)N[C@@H]1[C@@H](O)[C@H](O)[C@@H](CO)O[C@H]1N*; Dap = NC[C@H](N)C(=O)O
# Tests used:
# Substance-K receptor [1] = target: T1, Substance-K receptor (Homo sapiens, UniProt P21452, Y266F); assay: Compound was evaluated for Kd value against [125I]NKA on the Tyr266Phe mutated human NK-2 receptor
# T1 sequence (P21452 whole entry): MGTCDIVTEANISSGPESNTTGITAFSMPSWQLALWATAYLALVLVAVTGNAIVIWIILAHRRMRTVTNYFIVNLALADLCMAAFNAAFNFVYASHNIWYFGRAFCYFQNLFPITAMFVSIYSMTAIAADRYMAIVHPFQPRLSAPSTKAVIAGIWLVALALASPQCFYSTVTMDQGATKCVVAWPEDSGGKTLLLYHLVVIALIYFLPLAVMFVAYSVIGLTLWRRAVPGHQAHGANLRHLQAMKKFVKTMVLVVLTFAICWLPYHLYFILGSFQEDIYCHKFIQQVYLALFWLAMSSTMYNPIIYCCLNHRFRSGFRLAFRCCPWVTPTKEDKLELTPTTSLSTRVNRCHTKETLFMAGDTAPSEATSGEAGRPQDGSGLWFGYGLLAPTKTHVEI
# Substance-K receptor [2] = target: T2, Substance-K receptor (Homo sapiens, UniProt P21452, Y206F); assay: Compound was evaluated for Kd value against [125I]-NKA on the Tyr206Phe mutated human NK-2 receptor
# T2 sequence (P21452 whole entry): T1 sequence (P21452 whole entry)
# Substance-K receptor [3] = target: T3, Substance-K receptor (Homo sapiens, UniProt P21452); assay: (§1) Compound was evaluated for Kd value against [3H]-SR- 48968 on the Tyr206Ala mutated human NK-2 receptor
# T3 sequence (P21452 whole entry): T1 sequence (P21452 whole entry)
# Substance-K receptor [4] = target: T1, Substance-K receptor; assay: Compound was evaluated for Kd value against [3H]-SR- 48968 on the Tyr266Phe mutated human NK-2 receptor
# Substance-K receptor [5] = target: T3, Substance-K receptor; assay: Compound was evaluated for Kd value against [125I]NKA on the Wild-type tachykinin receptor 2
# Substance-K receptor [6] = target: T3, Substance-K receptor; assay: Compound was evaluated for Kd value against [3H]-SR- 48968 on the Wild-type tachykinin receptor 2
# Substance-K receptor [7] = target: T4, Substance-K receptor (Homo sapiens, UniProt P21452, F270A); assay: Compound was evaluated for Kd value against [3H]-SR- 48968 on the Phe270Ala mutated human NK-2 receptor
# T4 sequence (P21452 whole entry): T1 sequence (P21452 whole entry)
# Substance-K receptor [8] = target: T2, Substance-K receptor; assay: Compound was evaluated for Kd value against [3H]-SR- 48968 on the Tyr206Phe mutated human NK-2 receptor
# Substance-K receptor [9] = target: T5, Substance-K receptor (Homo sapiens, UniProt P21452, Y206A); assay: as §1
# T5 sequence (P21452 whole entry): T1 sequence (P21452 whole entry)
# Substance-K receptor [10] = target: T2, Substance-K receptor; assay: Compound was evaluated for Kd value against [125I]NKA on the Tyr206Phe mutated human NK-2 receptor
# In short: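 Human NK-2 receptor carrying the point mutation, transfected into CHO cells. Radioligand binding with [125I]NKA.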
Kd (Substance-K receptor [1]) [nM],Kd (Substance-K receptor [2]) [nM],Kd (Substance-K receptor [3]) [nM],Kd (Substance-K receptor [4]) [nM],Kd (Substance-K receptor [5]) [nM],Kd (Substance-K receptor [6]) [nM],Kd (Substance-K receptor [7]) [nM],Kd (Substance-K receptor [8]) [nM],Kd (Substance-K receptor [9]) [nM],Kd (Substance-K receptor [10]) [nM],SMILES
26,3.1,> 1000,48,2.1,4.4,291,1.9,,,CC(=O)N[C@@H]1[C@@H](O)[C@H](O)[C@@H](CO)O[C@H]1NC(=O)C[C@@H]1NC(=O)[C@H](CC(C)C)NC(=O)[C@@H]2CNC(=O)C[C@H](NC1=O)C(=O)N[C@@H](Cc1c[nH]c3ccccc13)C(=O)N[C@@H](Cc1ccccc1)C(=O)N2 (cyclo(D(NH(β-GlcNAc))DWF[Dap]L); lactam 2-5)
34,,,48,2.7,10,208,1.3,1960,3.6,O=C1CCC(=O)N[C@@H](Cc2c[nH]c3ccccc23)C(=O)N[C@@H](Cc2ccccc2)C(=O)N[C@H](Cc2ccccc2)CN1 [MEN-11558]
